Assays:
[1] = The antiviral activity against HIV-1 in human peripheral blood mononuclear (PBM) cells expressed as median effective concentration; assay type: functional; details: read-out: ED50 (the source's name)
Procedure, shortened: (§1)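 PHA-stimulated human PBM cells infected with HIV-1 strain LAV-1 (about 63 000 dpm RT activity per 10^7 cells/10 mL medium), then drug added to duplicate or triplicate cultures. Incubated at 37 °C in 5% CO2 for 6 days. Supernatant RT activity measured on pelleted virus with (rA)n·(dT)12-18 template-primer, expressed as dpm/mL. EC50 taken from median-effect plot of dose-effect data.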

[2] = The antiviral activity against HIV-1 in human peripheral blood mononuclear (PBM) cells expressed as inhibitory concentration; assay type: functional; procedure, shortened: as §1

Row | Structure (SMILES) | EC50 [1] [µM] | IC50 [2] [µM]
1 | OCC1CCC(n2cnc3c(S)ncnc32)O1 (centres undefined) | 53.9 | > 100
2 | Nc1ncnc2c1ncn2[C@H]1CC[C@@H](CO)O1 | 0.62 | > 100
3 | CN(C)c1ncnc2c1ncn2C1CCC(CO)O1 (centres undefined) | 2.3 | > 100
4 | CNc1ncnc2c1ncn2C1CCC(CO)O1 (centres undefined) | 0.26 | > 100
5 | CSc1ncnc2c1ncn2C1CCC(CO)O1 (centres undefined) | 3.6 | > 100
6 | OC[C@@H]1CC[C@H](n2cnc3c(Cl)ncnc32)O1 | 2.1 | > 100
7 | OC[C@@H]1CC[C@H](n2cnc3cncnc32)O1 | > 100 | > 100
8 | CNc1ncnc2c1ncn2C1OC(CO)CC1F (centres undefined) | 4.3 | > 100
9 | CCNc1ncnc2c1ncn2C1CCC(CO)O1 (centres undefined) | 5.2 | > 100
10 | OCC1CCC(n2cnc3c(NCc4ccccc4)ncnc32)O1 (centres undefined) | > 100 | 10
11 | Nc1nc(O)c2ncn([C@H]3CC[C@@H](CO)O3)c2n1 | 0.88 | > 100
12 | O=c1[nH]cnc2c1ncn2[C@H]1CC[C@@H](CO)O1 [DIDANOSINE] | 5.5 | > 100
